Reference: ChEMBL document CHEMBL1156168, “Eastern extension of azoles as non-nucleoside inhibitors of HIV-1 reverse transcriptase; cyano group alternatives” (Bioorg Med Chem Lett, 2010)

Tests used:
[1] = system: Human immunodeficiency virus 1; experiment: Antiviral activity against HIV1 3B infected in human MT2 cells assessed as inhibition of virus replication by MTT assay; type: functional, organism-based; settings: Human immunodeficiency virus 1, 3B
Method in brief: (§1)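 HIV-1 (IIIB or RT-variant strain) infection of human MT-2 T-cells. Protection of the infected cells was read out by the MTT colorimetric method.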

[2] = system: MT2; experiment: (§2) Cytotoxicity against human MT2 cells by MTT assay; type: cell-based; settings: mt2
[3] = system: MT2; experiment: Cytotoxicity against human MT2 cells infected with HIV1 harboring reverse transcriptase K103N/Y181C mutation by MTT assay; type: cell-based
[4] = system: MT2; experiment: Cytotoxicity against human MT2 cells infected with HIV1 harboring reverse transcriptase Y181C mutation by MTT assay; type: cell-based
[5] = system: Human immunodeficiency virus 1; experiment: Antiviral activity against HIV1 reverse transcriptase Y181C mutant infected in human MT2 cells assessed as inhibition of viral replication by MTT assay; type: functional, organism-based; settings: Human immunodeficiency virus 1, MT2; method in brief: as §1
[6] = system: Human immunodeficiency virus 1; experiment: Antiviral activity against HIV1 reverse transcriptase K103N/Y181C double mutant infected in human MT2 cells assessed as inhibition of viral replication by MTT assay; type: functional, organism-based; settings: Human immunodeficiency virus 1, MT2; method in brief: as §1
[7] = as §2; type: cell-based; settings: MT2 cells

Structure (SMILES) | EC50 [1] | CC50 [2] | CC50 [3] | CC50 [4] | EC50 [5] | EC50 [6] | CC50 [7]
Fc1cccc(F)c1Cc1cnc(Nc2ccc(COc3ccncc3)c(Cl)c2)o1 | 0.03 µM | 3.8 µM | – | – | – | – | –
[O-][n+]1ccc(OCc2ccc(Nc3ncc(Cc4c(F)cccc4F)o3)cc2Cl)cc1 | 0.011 µM | 1.7 µM | 2.1 µM | 2.7 µM | – | – | –
N#Cc1ccc(Nc2ncc(Cc3c(F)cccc3F)o2)cc1Cl | 0.006 µM | – | – | – | – | – | –
Clc1cccc(Cl)c1Cc1nnc(Nc2ccc(COCc3ccccn3)cc2)o1 | 5 µM | > 100 µM | – | – | – | – | –
Clc1cccc(Cl)c1Cc1nnc(Nc2ccc(COCc3ccco3)cc2)o1 | 2.8 µM | 12 µM | – | – | – | – | –
OCc1ccc(Nc2ncc(Cc3c(F)cccc3F)o2)cc1Cl | 0.26 µM | 90 µM | – | – | – | – | –
Clc1cccc(Cl)c1Cc1nnc(Nc2ccc(COCc3ccccc3)cc2)o1 | – | 84 µM | – | – | – | – | –
Fc1cccc(F)c1Cc1cnc(Nc2ccc(Oc3ccncc3)c(Cl)c2)o1 | 0.12 µM | 21 µM | 17 µM | 17 µM | 2.3 µM | 7.2 µM | –
Clc1cccc(Cl)c1Cc1nnc(Nc2ccc(COCc3cccnc3)cc2)o1 | 4.6 µM | 81 µM | – | – | – | – | –
Clc1cccc(Cl)c1Cc1nnc(Nc2ccc(COCc3ccncc3)cc2)o1 | 1.6 µM | 81 µM | – | – | – | – | –
CSCc1ccc(Nc2ncc(Cc3c(F)cccc3F)o2)cc1 | 1.2 µM | > 100 µM | – | – | – | – | –
OCCc1ccc(Nc2ncc(Cc3c(F)cccc3F)o2)cc1 | 2.7 µM | 35 µM | – | – | – | – | –
Fc1cccc(F)c1Cc1cnc(Nc2ccc(CCOc3ccncc3)cc2)o1 | 1.1 µM | 11 µM | – | – | – | – | –
O=c1ccn(CCOc2ccc(Nc3ncc(Cc4c(F)cccc4F)o3)cc2)c(=O)[nH]1 | 25 µM | 73 µM | – | – | – | – | –
COCc1ccc(Nc2nnc(Cc3c(Cl)cccc3Cl)o2)cc1 | 4.3 µM | 100 µM | – | – | – | – | –
O=c1ncccn1SCCc1ccc(Nc2ncc(Cc3c(F)cccc3F)o2)cc1 | 13 µM | > 100 µM | – | – | – | – | –
Fc1cccc(F)c1Cc1cnc(Nc2ccc(COc3ccncc3)cc2)o1 | 0.4 µM | > 100 µM | – | – | – | – | –

Structure (SMILES) | EC50 [1] | CC50 [2] | CC50 [3] | CC50 [4] | EC50 [5] | EC50 [6] | CC50 [7]
Fc1cccc(F)c1Cc1cnc(Nc2ccc(Oc3ccncc3)cc2)o1 | 0.19 µM | 21 µM | 17 µM | 17 µM | 5 µM | 12 µM | –
Fc1cccc(F)c1Cc1cnc(Nc2ccc(Oc3cccnc3)cc2)o1 | 0.31 µM | 22 µM | – | – | – | – | –
OCc1ccc(Nc2ncc(Cc3c(F)cccc3F)o2)cc1 | 3.8 µM | > 100 µM | – | – | – | – | –
COCc1ccc(Nc2ncc(Cc3c(Cl)cccc3Cl)o2)cc1 | 1.2 µM | 8.1 µM | – | – | – | – | –
Clc1cccc(Cl)c1Cc1nnc(Nc2ccc(COCc3ccoc3)cc2)o1 | – | 21 µM | – | – | – | – | –
Clc1cccc(Cl)c1Cc1nnc(Nc2ccc(COCc3ccsc3)cc2)o1 | – | > 100 µM | – | – | – | – | –
COCc1ccc(Nc2ncc(Cc3c(F)cccc3F)o2)cc1 | 2.1 µM | 32 µM | – | – | – | – | –
Fc1cccc(F)c1Cc1cnc(Nc2ccc(COCc3ccco3)cc2)o1 | 1.6 µM | 31 µM | – | – | – | – | –
Fc1cccc(F)c1Cc1cnc(Nc2ccc(Oc3cccnc3)c(Cl)c2)o1 | – | – | – | – | 3.2 µM | 4.5 µM | –
Fc1cccc(F)c1Cc1cnc(Nc2ccc(Oc3cccnc3)c(Br)c2)o1 | 0.034 µM | 7.5 µM | – | – | – | – | –
Fc1cccc(F)c1Cc1cnc(Nc2ccc(-c3ccncc3)c(Cl)c2)o1 | 0.14 µM | 9.3 µM | 9.1 µM | 11 µM | 3.8 µM | 5.6 µM | –
Fc1cccc(F)c1Cc1cnc(Nc2ccc(-c3cccnc3)c(Cl)c2)o1 | 0.073 µM | 8.9 µM | 12.5 µM | 15 µM | 6 µM | – | –
O=C1Nc2ccc(Cl)cc2[C@@](C#CC2CC2)(C(F)(F)F)O1 [EFAVIRENZ] | – | > 0.1 µM | > 0.1 µM | > 0.1 µM | – | – | –
Cc1cc(C#N)cc(C)c1Oc1nc(Nc2ccc(C#N)cc2)nc(N)c1Br [ETRAVIRINE] | – | > 0.1 µM | > 0.1 µM | > 0.1 µM | 0.011 µM | – | –
Cc1ccnc2c1NC(=O)c1cccnc1N2C1CC1 [NEVIRAPINE] | – | – | – | – | – | – | > 100 µM
Cc1cn([C@H]2C=C[C@@H](CO)O2)c(=O)[nH]c1=O [STAVUDINE] | 1.4 µM | – | – | – | 0.7 µM | 0.5 µM | –
